Screens deposited in PubChem by The Scripps Research Institute Molecular Screening Center.
Sampled rows, rich in hits. Any-hit rate of the full collection: about 1.4%.
TDP2 absorb: human TDP2 enzyme inhibitors, primary screen, biochemical, epi absorbance, recombinant enzyme; T5PNP hydrolysis, p-nitrophenol absorbance 415 nm; 370,000 compounds, 0.34% hits; Tyrosyl-DNA phosphodiesterase 2 (Homo sapiens), O95551; inhibition, % at 12.8 µM;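 active = inhibition above the mean of all tested compounds plus 3 SD, set per campaign, cut at about 25% in these data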;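 note: 0% = DMSO with enzyme and 100% = buffer with substrate but no TDP2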
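System – recombinant human TDP2 · Amount – 120 nM TDP2 per well · Buffer or medium – Mg2+-containing Tris-HCl buffer, pH 7.5 · Reagent – T5PNP substrate, 5 mM · Dosing – 12.8 µM single point, 1% DMSO · Incubation – 2 h at 37 °C · Measured by – epi absorbance · Read-out basis – percent inhibition · Benchmarks – high control without enzyme, low control DMSO plus TDP2 · Repeats – singlicate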
PAD4 FP inh: human PAD4 inhibitors, primary screen, biochemical, fluorescence polarization, 1536-well format. Protein-arginine deiminase type-4 (Homo sapiens), Q9UM07. recombinant PAD4, RCA probe fluorescence polarization. inhibition, % at 6.36 µM. 330,000 compounds, 0.41% hits. AID 485272, 2010;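 active = percent inhibition above a cutoff equal to the mean of all tested compounds plus 3 SD, cut at about 15% in these data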;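 note: 0% = PAD4 with RCA probe and DMSO and 100% = probe without PAD4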
Target sequence (Q9UM07 whole entry, looked up): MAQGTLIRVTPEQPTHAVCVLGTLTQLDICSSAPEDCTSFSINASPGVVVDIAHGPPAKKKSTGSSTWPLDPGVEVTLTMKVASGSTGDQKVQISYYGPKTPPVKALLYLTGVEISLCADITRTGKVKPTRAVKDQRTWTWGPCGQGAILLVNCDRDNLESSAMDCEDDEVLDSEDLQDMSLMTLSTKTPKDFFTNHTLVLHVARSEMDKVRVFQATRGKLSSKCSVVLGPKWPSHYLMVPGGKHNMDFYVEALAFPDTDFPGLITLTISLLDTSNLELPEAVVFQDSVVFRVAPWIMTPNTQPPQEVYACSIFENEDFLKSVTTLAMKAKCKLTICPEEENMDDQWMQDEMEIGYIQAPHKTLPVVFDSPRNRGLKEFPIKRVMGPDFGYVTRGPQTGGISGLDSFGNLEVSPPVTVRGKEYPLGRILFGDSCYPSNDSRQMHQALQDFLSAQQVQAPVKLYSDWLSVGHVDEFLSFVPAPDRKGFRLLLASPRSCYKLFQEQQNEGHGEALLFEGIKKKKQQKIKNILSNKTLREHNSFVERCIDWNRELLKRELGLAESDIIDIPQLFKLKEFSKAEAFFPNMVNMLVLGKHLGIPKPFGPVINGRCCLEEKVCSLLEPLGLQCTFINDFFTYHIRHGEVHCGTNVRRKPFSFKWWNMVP
Fh CTSL1 inh: Fasciola hepatica cathepsin L1 inhibitors, primary screen, counter-screen for PFM18AAP inhibitor project, biochemical, QFRET, fluorogenic peptide substrate; recombinant F. hepatica cathepsin L1, Z-Leu-Arg-MCA fluorescence; 300,000 compounds, 0.49% hits; inhibition, % at 5.96 µM;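 active = inhibition above the mean of all tested compounds plus 3 SD, set per screening campaign, cut at about 17% in these data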;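 note: 0% = plate median of test compound wells and 100% = 1 µM Z-Phe-Ala-diazomethylketone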
GSTO1 counter: inhibitors of recombinant GSTO1, primary screen, counter-screen for RBBP9 inhibitor project, biochemical, fluorescence polarization | Glutathione S-transferase omega-1 (Homo sapiens), P78417 | activity-based probe fluorescence polarization | inhibition, % at 5.96 µM | 300,000 compounds, 1.1% hits | AID 1974, 2009;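 active = inhibition above the campaign mean inhibition plus 3 SD, cut at about 35% in these data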;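 note: 0% = GSTO1-1 with DMSO and 100% = wells lacking GSTO1-1 enzyme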
TDP2 inh conf: human TDP2 enzyme inhibitors, retest, confirmation, biochemical, epi absorbance, recombinant enzyme; shares compounds with TDP2 absorb; absorbance read-out; inhibition, % at 12.8 µM; 1,100 compounds, 22% hits; in the data active = inhibition above about 25%;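 note: 0% = vehicle with enzyme and 100% = no enzyme buffer only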
Starred values were filed as active, the others as inactive; nt = no result shown.

SMILES | TDP2 absorb | PAD4 FP inh | Fh CTSL1 inh | GSTO1 counter | TDP2 inh conf
O=C(C1CCCO1)N1CCN(C2=Nc3ccccc3Sc3ccccc32)CC1 (stereo unspecified) | -8.0 | nt | nt | nt | nt
C/C(=N\NC(=O)CNC(=O)c1ccc(Br)cc1)c1ccco1 | 36.4* | 0.9 | 1.1 | 0.1 | -8.7
O=C(/C=C/c1cccc([N+](=O)[O-])c1)NCCN1C(=O)S/C(=C\c2cccnc2)C1=O | 24.6* | -1.4 | -1.0 | 3.0 | -2.9
COc1ccc(NC(=O)Nc2ccccc2OC)cc1 | 2.1 | 7.2 | -2.2 | 2.0 | nt
CC(C)CCNC(=O)COc1ccc2c(c1)C(=O)CC(C)(C)O2 | -0.7 | -7.3 | -2.0 | -2.6 | nt
Cc1ccc(-n2c(SCc3cccc(F)c3)nc3sc4c(c3c2=O)CCCC4)cc1 | 1.1 | nt | nt | nt | nt
CCOc1ccc(NC(=O)CN(C)C(=O)c2ccccc2OCc2c(C)noc2C)cc1OCC | 25.6* | -2.3 | 1.4 | 3.0 | 9.7
O=C(NCC(=O)N1CCN(C(=O)c2ccco2)CC1)c1ccc(Br)cc1 | 25.2* | 1.8 | -0.8 | 5.3 | -4.3
CCCCN(C)C(=O)c1ccc2c(c1)NC(=O)C(C)(C)O2 | 9.8 | nt | nt | nt | nt
Cc1cccc(N2CCN(C(=S)c3ccc([N+](=O)[O-])cc3)CC2)c1 | 3.1 | 3.5 | 4.4 | 4.0 | nt
C[C@@H]1/C=C/CC(=O)N[C@H](c2ccc3ccccc3c2)[C@H](C)/C=C/CC(=O)N[C@@H]1c1ccc2ccccc2c1 | 7.3 | nt | nt | nt | nt
COc1ccc(CCNC(=O)Cn2c(=O)n(CCCC(=O)NCc3ccco3)c(=O)c3sccc32)cc1OC | 26.5* | -1.6 | 3.2 | 5.9 | 2.6
CCCC(=O)Nc1ccc2c(c1)C(=O)N(C)[C@H]1CC[C@@H](CC(=O)OC)O[C@@H]1CO2 | 4.6 | nt | nt | nt | nt
CCc1ccc(NC(=S)Nc2cccc3cnccc23)cc1 | 37.9* | -7.6 | -0.4 | 10.9 | 6.3
Cc1cc(OC(C)CCN2CCC(C(O)(c3ccccc3)c3ccccc3)CC2)ccc1Br (stereo unspecified) | -0.1 | nt | nt | nt | nt
COc1ccc(OC)c(S(=O)(=O)N2CCC(C(=O)Nc3cc(C)ccc3C)CC2)c1 | -0.3 | -5.1 | 2.5 | 0.6 | nt
CCOC(=O)C1CCCN(C(=O)c2cc3c(=O)n(C)c4ccccc4c3n2C)C1 (stereo unspecified) | 40.5* | -3.6 | 1.2 | 6.9 | 12.2
CN(C)c1ccc(C=c2c3ccccc3n3c2cc(-c2ccccc2)[n+]3C)cc1 | 30.4* | nt | nt | nt | 9.5
COc1cc(/C=C2\C(=O)ON=C2c2ccc(Cl)cc2)ccc1O | 10.2 | -5.2 | -2.1 | 10.0 | nt
O=C(C1CCC1)n1ccc2ccc(-c3ccc4ccn(Cc5ccccc5)c4c3)cc21 | -3.5 | nt | nt | nt | nt
Cc1ccc(S(=O)(=O)/N=C2/NC(=O)/C(=C/c3ccccc3)S2)cc1 | 28.6* | -3.8 | 4.4 | -41.7 | 10.8
O=C(O)c1ccc(CSc2ncn[nH]2)cc1 | 4.6 | -0.7 | 0.6 | 6.4 | nt
O=C(NCCc1ccccc1)OCc1cn(Cc2cccc(F)c2F)nn1 | 0.4 | nt | nt | nt | nt
NC(=O)C1CCN(C2=C(NS(=O)(=O)c3ccc(Br)cc3)C(=O)c3ccccc3C2=O)CC1 | 38.4* | -14.4 | -2.4 | 34.8* | 9.0
C=CCNc1nc(C(=O)OCC(=O)c2ccc(Cl)cc2)cs1 | 24.6* | -11.6 | -7.5 | 4.5 | -6.3
SMILES | TDP2 absorb | PAD4 FP inh | Fh CTSL1 inh | GSTO1 counter | TDP2 inh conf
COc1ccc(C(=O)O[C@@H]2CCC[C@@]3(C(=O)N(Cc4ccccc4)c4ccccc43)[C@H]2NC(=O)CCc2ccccc2)cc1OC | 6.8 | nt | nt | nt | nt
Clc1cccc(Cl)c1/C=N\Nc1nccs1 | 3.3 | -0.4 | -1.4 | -0.3 | nt
COc1cc2c(c(OC)c1O)C(=O)CO2 | 24.8* | 2.2 | 2.6 | 16.9 | -4.4
CCOc1ccccc1/C=N/NC(=O)c1cccc(S(=O)(=O)N(CC)CC)c1 | 5.2 | 0.9 | 0.3 | 4.2 | nt
CCN1CCN(CC(O)COC(c2ccccc2)c2ccccc2C)CC1 (stereo unspecified) | 27.5* | -6.2 | -2.8 | 2.5 | 18.6
C=C(C)Cn1c(SCC(=O)N/N=C(\C)c2ccc([N+](=O)[O-])cc2)nnc1-c1ccc(Br)cc1 | -9.9 | nt | nt | nt | nt
CC(=O)c1cc(OC(=O)N2CCOCC2)ccc1OC(=O)N1CCOCC1 | 74.5* | 0.1 | 1.6 | 5.0 | -15.9
Cn1c(=O)[nH]c(=O)c2c1nc(N1CCNCC1)n2Cc1ccccc1 | 25.6* | -0.1 | 1.7 | 4.2 | 5.0
O=C(Nc1ccccc1)/C(=C/c1ccc([N+](=O)[O-])cc1)NC(=O)c1ccco1 | 24.6* | -4.0 | 4.0 | 16.8 | 2.6
O=c1c2ccccc2sn1-c1ccccc1F | 1.2 | nt | nt | nt | nt
CC(=O)N/N=C/c1c(C)[nH]n(-c2ccccc2)c1=O | 28.2* | -13.4 | -0.6 | 25.4 | -2.9
O=[N+]([O-])c1ccc(S(=O)(=O)NCC2COc3ccccc3O2)cc1 (stereo unspecified) | 24.7* | 3.0 | 3.6 | 12.0 | -0.7
CCCCN1CCN(C(=O)C2CCN(S(=O)(=O)c3ccc4[nH]c(=O)oc4c3)CC2)CC1 | 5.6 | nt | nt | nt | nt
COc1cccc(C2/C(=C(\O)c3ccc4c(c3)OCCO4)C(=O)C(=O)N2CC2CCCO2)c1 (stereo unspecified) | 34.7* | nt | nt | nt | 3.3
CC(NS(C)(=O)=O)C(c1cccs1)N1CCN(Cc2ccccc2)CC1 (stereo unspecified) | 4.3 | 1.7 | 2.8 | 0.2 | nt
CCCCNc1nnc(Cc2ccc(Cl)cc2)c(=O)[nH]1 | 28.2* | nt | nt | nt | 0.1
COc1cc2c(=O)n(CCC(=O)NCC3CCCO3)c(=O)n(CC(=O)Nc3ccc(F)cc3)c2cc1OC (stereo unspecified) | 24.5* | -1.9 | 0.8 | 5.1 | -6.7
COC(=O)C1=C(C(C)=O)C(c2ccc(C(=O)OC)cc2)n2nnnc2N1 (stereo unspecified) | 34.4* | 0.3 | 9.4 | 8.3 | 3.5
Cn1c(=O)c2c(-c3ccccc3)n(-c3ccc(N)cc3)cc2n(C)c1=O | 57.8* | nt | nt | nt | 27.3*
CCC[C@H]1[C@@H](N(C)Cc2ccccc2)CC[C@@]23CCCN2C(=O)CCC[C@@H]13 | 12.8 | nt | nt | nt | nt
COc1ccc2c(c1)-c1c(ssc1=S)C(C)(C)N2C(=O)CSC1=NCCS1 | -0.4 | 6.2 | 2.1 | -3.9 | nt
Clc1ccc2[nH]c3c(c2c1)CCc1cn[nH]c1-3 | 5.1 | -2.0 | 1.4 | 4.2 | nt
Nc1cccc2nsnc12 | 59.9* | -10.9 | -2.0 | 23.8 | 5.0
OC1(Cc2ccccc2)CCN(c2ncnc3sccc23)CC1 | -2.9 | nt | nt | nt | nt
COc1cc(C=c2c3ccccc3n3c2cc(-c2ccccc2)[n+]3C)cc(OC)c1OC | 39.4* | nt | nt | nt | 43.5*
